In brackets after ≈: the same amount, converted by molar mass.

Experiment [1] has as its system Staphylococcus aureus. Description: Antimicrobial activity against heterogeneous glycopeptide-intermediate Staphylococcus aureus by broth microdilution technique after 24 hrs. The format is functional. A digest of the protocol:
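CLSI broth microdilution in Mueller-Hinton broth with Mg 12.5 mg/liter and Ca 25 mg/liter. […] MBC determined as well. hVISA isolates were identified by subpopulation analysis.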
In general terms: Dilution methods test growth across graded concentrations, often in twofold steps.

The subject of experiment [2] is Staphylococcus aureus. Description: Antimicrobial activity against glycopeptide-intermediate Staphylococcus aureus by broth microdilution technique after 24 hrs. In kind it is functional. The method, boiled down:
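CLSI broth microdilution MIC and MBC in duplicate. Mueller-Hinton broth supplemented with Mg 12.5 mg/liter and Ca 25 mg/liter (Ca 50 mg/liter for daptomycin). Inoculum 5 × 10⁵ CFU/ml, 24 h at 35°C, tested up to 32.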

Experiment [3] deals with Staphylococcus aureus. Description: Bactericidal killing activity against Staphylococcus aureus Mu50 at 4 times MIC. The format is functional. The method, boiled down: (§1)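 Time-kill in Mueller-Hinton broth with Mg 12.5 mg/liter and Ca 25 mg/liter, run in triplicate. Drug at 0.5×, 1×, 4× and 10× MIC. Starting inocula ~6 log10 CFU/ml (5 × 10⁵ to 10⁶) or 8–9 log10 CFU/ml. Samples taken at 0, 1, 4, 8 and 24 h, diluted in cold 0.9% NaCl (filtered if carryover was possible), then spiral plated. Detection limit 2 log10 CFU/ml. Bactericidal = 99.9% kill.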

Experiment [4] concerns Staphylococcus aureus. Put plainly: Bactericidal killing activity of vancomycin-resistant Staphylococcus aureus by time kill curve analysis. The format is functional, organism-based. A digest of the protocol: as §1
Experiment [5] relates to Staphylococcus aureus. Description: Bactericidal killing activity against Staphylococcus aureus Mu3 at 10 times MIC. In kind it is functional. The method, boiled down: as §1
Experiment [6] relates to Staphylococcus aureus. Description: Bactericidal killing activity against 6 log10 CFU/ml Staphylococcus aureus Mu50 at 4 times MIC by time-kill curve analysis. In kind it is functional. A digest of the protocol: (§2)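 Time-kill in triplicate in Mueller-Hinton broth supplemented with Mg 12.5 mg/liter and Ca 25 mg/liter. Agent at 0.5×, 1×, 4× and 10× MIC. Starting inocula 5 × 10⁵ (about 6 log₁₀) or 1 × 10⁸ to 1 × 10⁹ CFU/ml. Samples at 0, 1, 4, 8 and 24 h, serially diluted in cold 0.9% NaCl or filtered to remove carryover. Counted by spiral plating on trypticase soy agar; detection limit 2 log₁₀ CFU/ml. Bactericidal = 99.9% kill.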

In experiment [7] the test system is Staphylococcus aureus. Put plainly: Post antibiotic effect on Staphylococcus aureus Mu50 after 0.5 hrs. The format is functional, organism-based. A digest of the protocol: (§3)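 Exposure for 0.5 h at 1×, 2× and 4× MIC, then rapid drug removal by washing, dilution, filtration or inactivation. PAE = T − C: time for treated culture to rise 1 log₁₀ CFU/ml after removal, minus the same for an untreated control. Reported as average ± standard deviation.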

Experiment [8] concerns Staphylococcus aureus. Put plainly: Bactericidal killing activity of heterogenous vancomycin-intermediate Staphylococcus aureus by time kill curve analysis. In kind it is functional, organism-based. A digest of the protocol: as §2
Experiment [9] concerns Staphylococcus aureus. Put plainly: Antibacterial activity against Staphylococcus aureus Mu50 assessed as bacterial density after 8 hrs by time-kill curve analysis. The format is functional. A digest of the protocol:
as §1

For experiment [10], the system named is Staphylococcus aureus. Put plainly: Bactericidal killing activity against Staphylococcus aureus Mu3 at MIC. The format is functional. The method, boiled down: as §2
The test system of experiment [11] is Staphylococcus aureus. Put plainly: Post antibiotic effect on vancomycin-resistant Staphylococcus aureus PA after 0.5 hrs. In kind it is functional, organism-based. The method, boiled down: (§4)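 Cultures exposed for 0.5 h at 1×, 2× and 4× MIC, then drug removed by washing, dilution, filtration or inactivation. PAE = T − C, where each is the time for counts to rise 1 log10 above the count right after drug removal, for treated (T) and untreated control (C) cultures.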

Experiment [12] deals with Staphylococcus aureus. Description: Bactericidal killing activity against Staphylococcus aureus Mu3 at 4 times MIC. The format is functional. A digest of the protocol: as §2
For experiment [13], the system named is Staphylococcus aureus. Description: Post antibiotic effect on vancomycin-resistant Staphylococcus aureus MI after 0.5 hrs. The format is functional, organism-based. The method, boiled down:
as §4

For experiment [14], the system named is Staphylococcus aureus. Put plainly: Bactericidal killing activity of vancomycin-intermediate Staphylococcus aureus by time kill curve analysis. The format is functional, organism-based. A digest of the protocol:
as §2

Experiment [15] relates to Staphylococcus aureus. Description: Bactericidal killing activity against 6 log10 CFU/ml Staphylococcus aureus Mu3 at MIC by time-kill curve analysis. The format is functional. The method, boiled down:
as §2

The subject of experiment [16] is Staphylococcus aureus. Description: Bactericidal killing activity of heterogenous vancomycin-intermediate Staphylococcus aureus at 10 times MIC by time kill curve analysis. The format is functional. A digest of the protocol:
as §2

Experiment [17] relates to Staphylococcus aureus. Description: Bactericidal killing activity against Staphylococcus aureus Mu50 at MIC. In kind it is functional. The method, boiled down: as §1
For experiment [18], the system named is Staphylococcus aureus. Description: Bactericidal killing activity against Staphylococcus aureus Mu3 at 0.5 times MIC. In kind it is functional. The method, boiled down:
as §2

Experiment [19] deals with Staphylococcus aureus. Put plainly: Antibacterial activity against Staphylococcus aureus Mu3 assessed as bacterial density after 24 hrs by time-kill curve analysis. The format is functional. A digest of the protocol:
as §2

Experiment [20] has as its system Staphylococcus aureus. Put plainly: Post antibiotic effect on Staphylococcus aureus Mu3 after 0.5 hrs. In kind it is functional, organism-based. The method, boiled down:
as §3

The subject of experiment [21] is Staphylococcus aureus. Put plainly: Bactericidal killing activity against 8 to 9 log10 CFU/ml Staphylococcus aureus Mu50 at 4 times MIC by time-kill curve analysis. In kind it is functional. A digest of the protocol: as §2
The subject of experiment [22] is Staphylococcus aureus. Put plainly: Antibacterial activity against Staphylococcus aureus Mu50 assessed as bacterial density after 24 hrs by time-kill curve analysis. The format is functional. A digest of the protocol: as §1
Experiment [23] concerns Staphylococcus aureus. Description: Bactericidal killing activity of vancomycin-intermediate Staphylococcus aureus at 10 times MIC by time kill curve analysis. The format is functional. The method, boiled down: as §2
In experiment [24] the test system is Staphylococcus aureus. Description: Bactericidal killing activity against 8 to 9 log10 CFU/ml Staphylococcus aureus Mu3 at MIC by time-kill curve analysis. The format is functional. The method, boiled down:
as §1

Experiment [25] has as its system Staphylococcus aureus. Put plainly: Antibacterial activity against Staphylococcus aureus Mu3 assessed as bacterial density after 8 hrs by time-kill curve analysis. In kind it is functional. A digest of the protocol: as §2

What is called MIC50 is an inhibitory concentration at the 50% level, which refers to growth in some studies and to a panel of isolates in others. Lower therefore signals greater potency. Broadly, the MIC90 is an inhibitory concentration at the 90% level, which refers to growth in some studies and to a panel of isolates in others. Higher therefore signals weaker potency. On to `CN[C@H](CC(C)C)C(=O)N[C@H]1C(=O)N[C@@H](CC(N)=O)C(=O)N[C@H]2C(=O)N[C@H]3C(=O)N[C@H](C(=O)N[C@H](C(=O)O)c4cc(O)cc(O)c4-c4cc3ccc4O)[C@H](O)c3ccc(c(Cl)c3)Oc3cc2cc(c3O[C@@H]2O[C@H](CO)[C@@H](O)[C@H](O)[C@H]2O[C@H]2C[C@](C)(N)[C@H](O)[C@H](C)O2)Oc2ccc(cc2Cl)[C@H]1O` [VANCOMYCIN], for which, in the experiment on Staphylococcus aureus [1], the MIC50 was 4 µg/mL (≈ 2.76 µM) and the MIC90 came out at 8 µg/mL (≈ 5.52 µM). Moreover, in the experiment with Staphylococcus aureus [2], the MBC50 was found to be 8 µg/mL (≈ 5.52 µM) and the MBC90 amounted to 8 µg/mL (≈ 5.52 µM).
For the compound `CCCCCCCCNCCC[C@@H](C)[C@H]1CC[C@H]2[C@@H]3[C@H](OCCCN)CC4C[C@H](OCCCN)CC[C@]4(C)[C@H]3C[C@H](OCCCN)[C@]12C.Cl.Cl.Cl.Cl` (stereo partly drawn), the T99.9% with Staphylococcus aureus [3] worked out at 4 h; in the experiment with Staphylococcus aureus [5], 1 h; in the experiment on Staphylococcus aureus [6], 4 h; with Staphylococcus aureus [10], 8 h; with Staphylococcus aureus [12], 4 h; with Staphylococcus aureus [15], 8 h. Further, the T99.9% in the experiment on Staphylococcus aureus [16] was 1 h; in the experiment with Staphylococcus aureus [17] it was 8 h; with Staphylococcus aureus [18], 24 h; with Staphylococcus aureus [21] it was “>=24 hr”; in the experiment with Staphylococcus aureus [23], 1 h; in the experiment on Staphylococcus aureus [24], “>=24 hr”. Also, the Activity result in the experiment with Staphylococcus aureus [4], in the experiment on Staphylococcus aureus [8] and with Staphylococcus aureus [14] was “Dose-dependent effect” throughout. For the same compound, the Post anitbiotic effect result in the experiment with Staphylococcus aureus [7], in the experiment on Staphylococcus aureus [11], in the experiment with Staphylococcus aureus [13] and in the experiment on Staphylococcus aureus [20] was “Dose-dependent effect” in each case. In the experiment with Staphylococcus aureus [1], this compound gave an MIC50 of 1 µg/mL. The compound also registered an MIC90 against Staphylococcus aureus [1] of 1 µg/mL. The compound further had an MBC50 in the experiment with Staphylococcus aureus [2] of 1 µg/mL. This compound also gave an MBC90 in the experiment on Staphylococcus aureus [2] of 1 µg/mL. Also, the log10CFU/ml was -3.4 in the experiment with Staphylococcus aureus [9], -3.75 in the experiment with Staphylococcus aureus [19], -3.75 in the experiment with Staphylococcus aureus [22] and -3.4 in the experiment with Staphylococcus aureus [25].
As to `CC(=O)NC[C@H]1CN(c2ccc(N3CCOCC3)c(F)c2)C(=O)O1` [LINEZOLID], in the experiment with Staphylococcus aureus [1], the MIC50 was determined as 1 µg/mL (≈ 2.96 µM) and the MIC90 turned out to be 2 µg/mL (≈ 5.93 µM). In the experiment with Staphylococcus aureus [2], this compound returned an MBC50 of 8 µg/mL (≈ 23.7 µM) and an MBC90 of 64 µg/mL (≈ 190 µM).
With `C[C@H](CCCO)[C@H]1CC[C@H]2[C@@H]3[C@H](OCCCN)CC4C[C@H](OCCCN)CC[C@]4(C)[C@H]3C[C@H](OCCCN)[C@]12C.Cl` (stereo partly drawn), in the experiment with Staphylococcus aureus [1], the MIC50 amounted to 4 µg/mL and the MIC90 worked out at 8 µg/mL. In the experiment with Staphylococcus aureus [2], this compound registered an MBC50 of 8 µg/mL and an MBC90 of 8 µg/mL.
Take `CCCCCCCCCC(=O)N[C@@H](Cc1c[nH]c2ccccc12)C(=O)N[C@H](CC(N)=O)C(=O)N[C@@H](CC(=O)O)C(=O)N[C@@H]1C(=O)NCC(=O)N[C@@H](CCCN)C(=O)N[C@@H](CC(=O)O)C(=O)N[C@H](C)C(=O)N[C@@H](CC(=O)O)C(=O)NCC(=O)N[C@H](CO)C(=O)N[C@@H]([C@H](C)CC(=O)O)C(=O)N[C@@H](CC(=O)c2ccccc2N)C(=O)O[C@@H]1C`: in the experiment with Staphylococcus aureus [1], the MIC50 worked out at 0.5 µg/mL (≈ 0.309 µM) and the MIC90 amounted to 1 µg/mL (≈ 0.617 µM). In the experiment with Staphylococcus aureus [2], this compound showed an MBC50 of 0.5 µg/mL (≈ 0.309 µM) and an MBC90 of 1 µg/mL (≈ 0.617 µM).
